Source: PubChem
An excerpt weighted towards active compounds, which were near 1.8% of everything screened.
CRFBP-R2 block: blocks CRF-induced signaling of the CRF-BP/CRF-R2 complex. HEK293 CRF-R2/CRF-BP, CRF-induced calcium fluorescence. inhibition, % at 11.8 µM. 0.59% of 350,000 active. AID 588475;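 active = inhibition of the ligand-induced calcium signal above about 50% at the single tested concentration, limit read from the data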
Jurkat NFkB inh: inhibitors of the PMA/ionomycin-induced NF-kB reporter in Jurkat cells; PMA/ionomycin-induced NF-kB luciferase reporter, luminescence; inhibition, % at 4 µM; 0.53% of 330,000 active; AID 435003; in the data active = inhibition above about 50%
697 NFkB inh: inhibitors of the PMA/ionomycin-induced NF-kB reporter in 697 B cells; 697 B-cell NF-kB luciferase reporter, 16 h; 0.33% of 330,000 active; inhibition, % at 4 µM; in the data active = inhibition above about 35%
CHOP UPR activ: apoptotic UPR (CHOP) activation. CHO-CHOP luciferase reporter, luminescence; percent of tunicamycin response over DMSO baseline. activation, % at 10 µM. 0.34% of 330,000 active. AID 449763;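 active = at 10 µM dose, activation of 40% or more, normalized to positive control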;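 note: 100% = tunicamycin at 10 µg/mL and 0% = DMSO alone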
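Assay system: CHO-CHOP cells, stable luciferase reporter of PERK-eIF2a-CHOP signalling / Buffer or medium: F12 plus 10% serum / Compound dosing: one dose, 10 µM in 0.5% DMSO / Times: 6 h compound treatment, 37 °C / Technique: luciferase luminescence / Read-out: % reporter activation, DMSO baseline versus tunicamycin full activation / Benchmarks: tunicamycin and DMSO controls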
UPR XBP1 act: adaptive UPR (XBP1) activation; 0.33% of 330,000 active; activation, % at 20 µM; AID 463104; CHO-XBP1 luciferase reporter, IRE1-XBP1 UPR activation, luminescence; percent of tunicamycin response, DMSO as zero;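 active = versus positive control, 20 µM dose yields 30% or more activation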;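 note: 100% = tunicamycin at 10 µg/mL and 0% = DMSO only wells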
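Material: CHO cell line with stable XBP1 luciferase reporter; buffer or medium: F12 medium containing 10% fetal bovine serum; compound: single point, 20 µM final compound, 1% DMSO; incubation: 6 h treatment, 37 °C; measured by: glow luminescence from Steady-Glo reagent; evaluation: activation, % of tunicamycin; control set: tunicamycin high, DMSO low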
CHOP UPR conf: apoptotic UPR (CHOP) activation, confirmed; 64% of 1,000 active; activation, % at 10 µM; CHO-CHOP cells, CHOP-luciferase reporter luminescence; percent of tunicamycin response, DMSO as zero; shares compounds with CHOP UPR activ; AID 463112; in the data active = activation above about 33%;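 note: 0% = DMSO wells and 100% = tunicamycin 10 µg/mL wells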
* = called active by the depositor; . = no result given.

SMILES | CRFBP-R2 block | Jurkat NFkB inh | 697 NFkB inh | CHOP UPR activ | UPR XBP1 act | CHOP UPR conf
O=Cc1nccc2ccccc12 | -38.3 | . | . | . | . | .
COc1ccc2c(c1)c(/C=N/Nc1nc3ccccc3[nH]1)c(C)n2C | -16.1 | 14.6 | -10.0 | 286.5* | 6.5 | 3.2
Cc1cc(N/N=C/c2ccccc2[N+](=O)[O-])nc(-n2nc(C)cc2C)n1 | -4.9 | 5.5 | -18.5 | 121.5* | 12.1 | 94.3*
CSc1nnc(NC(=O)c2nc(S(=O)(=O)Cc3ccccc3)ncc2Cl)s1 | 26.7 | 5.6 | -24.8 | 55.9* | -7.8 | 61.0*
COc1ccc(/C=N/Nc2cc(C)nc(-n3nc(C)cc3C)n2)cc1 | -56.0 | -3.5 | 4.9 | 52.2* | 8.3 | 32.7*
Cc1cccn2c1nc(=S)n2C(=O)c1ccco1 | 1.2 | . | . | . | . | .
O=C(Nc1cccc([N+](=O)[O-])c1)C1COc2ccccc2O1 (centres undefined) | 8.8 | -3.2 | -5.8 | 0.0 | -2.5 | .
Cc1c(C(=O)Nc2ccc(F)cc2)oc2ccc(S(=O)(=O)N3CCC4(CC3)OCCO4)cc12 | -51.1 | 6.9 | -94.8 | 1.6 | 2.3 | .
S=C1SCN(Cc2ccccn2)CN1Cc1ccco1 | -1.7 | 7.4 | 8.6 | 101.5* | 2.0 | 50.1*
CC(=O)OCCCNc1cc(Sc2ccc(C)cc2)c2nonc2c1[N+](=O)[O-] | 0.0 | -11.3 | 24.1 | 149.4* | -5.7 | -10.6
Cc1ccc(CSc2nc3ccccc3cc2C=O)cc1 | -18.9 | 43.5 | 19.3 | 2.0 | 26.9 | .
Cc1csc2nc(COC(=O)CNC(=O)c3ccc(Cl)cc3)cc(=O)n12 | -9.6 | 3.6 | 0.2 | 1.2 | -2.9 | .
c1ccc(-c2nc(NCc3ccco3)c3ccccc3n2)nc1 | -7.0 | 7.1 | 11.4 | 67.1* | 5.9 | 8.1
COc1ccccc1Cn1c(=S)[nH]c2cc(C(=O)N3CCN(c4ccccc4OC)CC3)ccc2c1=O | -19.6 | 21.8 | -42.9 | 83.6* | -4.9 | 0.9
NC1=NC(=O)/C(=C\c2cccs2)S1 | 4.3 | -13.2 | 6.2 | 2.0 | -0.4 | .
CCCS(=O)(=O)c1c(S(=O)(=O)CCC)c2c(N)cccn2c1C(=O)c1ccc(OC)cc1 | -22.7 | 11.1 | -21.5 | 55.0* | -4.0 | 0.4
C/C(=N\NC1=NCCN1)c1ccccc1 | -13.4 | -15.7 | 4.2 | 4.8 | -0.6 | .
CCOC(=O)c1cnc(-n2nc(C)cc2C)nc1NCc1ccccc1 | 11.7 | -5.0 | -3.2 | 73.7* | 19.2 | 25.3
Cc1ccc(NC(=O)Cn2ncc(Cl)c(Cl)c2=O)cc1S(=O)(=O)N1CCCCC1 | -9.6 | 8.4 | -31.5 | 88.2* | -7.8 | 57.3*
CCN(CC)S(=O)(=O)c1ccc(Cl)c(NC(=O)c2ccccc2C)c1 | 21.8 | -9.5 | -1.8 | -1.3 | 0.6 | .
COc1cc(OC)c(NC2=CC(=O)C(=O)c3ccccc32)cc1Cl | 26.2 | 32.2 | -23.1 | 53.4* | 20.5 | 18.1
C=C(C)C(=O)OC1(C(F)(F)F)Oc2cc(C)ccc2NC1=O (centres undefined) | -6.3 | 16.2 | -46.0 | 44.9* | -4.7 | 20.4
C(=N\Nc1nc(-c2cccnc2)nc2ccccc12)/c1ccccc1 | -1.6 | -16.1 | -25.4 | 4.6 | 1.2 | .
Oc1c(C(Nc2ccccn2)c2ccccn2)ccc2cccnc12 (centres undefined) | 7.4 | 23.9 | -15.9 | 58.8* | 15.4 | 70.8*
CC(C)C(=O)N1CCN(c2ccc(NC(=O)c3ccc([N+](=O)[O-])o3)cc2)CC1 | -8.5 | 15.3 | -6.2 | 108.1* | -1.8 | 71.3*
CC(C)(C)c1cnnn1-c1ccc(C(=O)CCl)cc1 | -9.8 | -14.5 | 9.9 | 55.6* | -4.7 | -10.9
Cc1cc2oc(=O)cc(CN3CCN(Cc4ccccc4)CC3)c2cc1O | 6.4 | -11.6 | -17.2 | -0.7 | -1.1 | .
CCOc1ccc(NC(=O)C(=O)NCCCn2ccnc2)cc1 | 0.2 | -9.5 | 12.1 | 0.8 | -1.0 | .
